From ChEMBL document CHEMBL6153064, “Structure-based discovery of novel diarylpyrimidines as potent and selective Non-Nucleoside reverse transcriptase inhibitors: From CH(CN)-Biphenyl-Diarylpyrimidines to CNNH2-Biphenyl-Diarylpyrimidines” (Eur J Med Chem, 2025)

Experiments:
[1] = test system: Human immunodeficiency virus 1; experiment: Antiviral activity against HIV-1 harboring L100I mutant infected in human MT4 cells […]; type: functional, organism-based; settings: Human immunodeficiency virus 1, MT4
[2] = Metabolic stability in human liver microsomes assessed as half life; type: ADME, Microsome
Summary of the method: (§1)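 Incubation with human liver microsomes; half-life obtained from depletion fit (R² reported), intrinsic clearance expressed per mg microsomal protein (μL/min/mg) and scaled to liver (mL/min/kg).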

[3] = Acute toxicity in ICR mouse assessed as […] kidney at 2 g/Kg, po measured after 14 days; type: organism-based; settings: in vivo, 2000 mg/kg, 336 h, time 14 day
Summary of the method: (§2)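 ICR mice, female and male, received one oral 2 g/kg dose. On day 14 after dosing they were dissected, and organs were examined by histopathology against a control group.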

[4] = Acute toxicity in ICR mouse assessed as change in ALT level at 2 g/Kg, po measured after 14 days; type: organism-based; settings: in vivo, 2000 mg/kg, 336 h, time 14 day
Summary of the method: (§3)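 ICR mice of both sexes received a single oral 2 g/kg dose. On day 14 after dosing, blood was examined for ALT, AST, CREA, UREA and CKMB and compared with control groups.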

[5] = test system: Human immunodeficiency virus 1; experiment: Antiviral activity against HIV-1 harboring Y181C mutant infected in human MT4 cells […]; type: functional, organism-based; settings: Human immunodeficiency virus 1, MT4
[6] = Cytotoxicity against human MT4 cells by MTT assay; type: toxicity, cell-based
[7] = Metabolic stability in human microsomes assessed as intrinsic clearance; type: ADME, Microsome; settings: read-out: CLH; summary of the method: as §1
[8] = Stability in human plasma assessed as parent compound remaining measured at 30 mins; type: ADME, cell-free; settings: read-out: Stability
[9] = Acute toxicity in ICR mouse assessed as change in AST level at 2 g/Kg, po measured after 14 days; type: organism-based; settings: in vivo, 2000 mg/kg, 336 h, time 14 day; summary of the method: as §3
[10] = Stability in human plasma assessed as parent compound remaining measured immediately; type: ADME, cell-free; settings: read-out: Stability
[11] = Stability in human plasma assessed as parent compound remaining measured at 60 mins; type: ADME, cell-free; settings: read-out: Stability
[12] = Acute toxicity in ICR mouse at 2 g/Kg, po measured for 2 weeks; type: organism-based; settings: in vivo, 2000 mg/kg, 336 h
Summary of the method: (§4)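 Healthy female and male ICR mice were given a single oral dose of 2 g/kg. Growth, death and toxic symptoms were followed over 2 weeks and compared with a control group.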

[13] = test system: Human immunodeficiency virus 1; experiment: Antiviral activity against wild type HIV-1 IIIB infected in human MT4 cells […]; type: functional, organism-based; settings: Human immunodeficiency virus 1, IIIB
[14] = test system: Human immunodeficiency virus 1; experiment: Antiviral activity against HIV-1 harboring K103N mutant infected in human MT4 cells […]; type: functional, organism-based; settings: Human immunodeficiency virus 1, MT4
[15] = Selectivity index, ratio of CC50 for cytotoxicity against human MT4 cells to EC50 for antiviral activity against wild type HIV-1 IIIB infected in human MT4 cells; type: toxicity, cell-based; settings: read-out: Ratio CC50/EC50
Summary of the method: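 Selectivity index calculated as CC50/EC50 ratio, both values from MTT viability readout in MT-4 cells, antiviral arm using wild-type HIV-1 IIIB.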

[16] = Stability in human plasma assessed as parent compound remaining measured at 15 mins; type: ADME, cell-free; settings: read-out: Stability
[17] = test system: Human immunodeficiency virus 1; experiment: Antiviral activity against HIV-1 harboring Y188L mutant infected in human MT4 cells assessed as inhibition of virus-induced cytopathic effect by MTT assay; settings: Human immunodeficiency virus 1, MT4
[18] = Acute toxicity in ICR mouse assessed as change in CKMB level at 2 g/Kg, po measured after 14 days; type: organism-based; settings: in vivo, 2000 mg/kg, 336 h, time 14 day; summary of the method: as §3
[19] = Acute toxicity in ICR mouse assessed as lung lesion at 2 g/Kg, po measured after 14 days; type: organism-based; settings: in vivo, 2000 mg/kg, 336 h, time 14 day; summary of the method: as §2
[20] = Acute toxicity in ICR mouse assessed as heart lesion at 2 g/Kg, po measured after 14 days; type: organism-based; settings: in vivo, 2000 mg/kg, 336 h, time 14 day; summary of the method: as §2
[21] = test system: Human immunodeficiency virus 1; experiment: Potency index, ratio of Efavirenz EC50 to test compound EC50 for antiviral activity against HIV-1 harboring K103N mutant infected in human MT4 cells […]; type: functional
[22] = Acute toxicity in ICR mouse assessed as change in UREA level at 2 g/Kg, po measured after 14 days; type: organism-based; settings: in vivo, 2000 mg/kg, 336 h, time 14 day; summary of the method: as §3
[23] = Acute toxicity in ICR mouse assessed as brain lesion at 2 g/Kg, po measured after 14 days; type: organism-based; settings: in vivo, 2000 mg/kg, 336 h, time 14 day; summary of the method: as §2
[24] = test system: Human immunodeficiency virus 1; experiment: Potency index, ratio of Nevirapine EC50 to test compound EC50 for antiviral activity against HIV-1 harboring E138K mutant infected in human MT4 cells […]; type: functional
[25] = Acute toxicity in ICR mouse assessed as liver lesion at 2 g/Kg, po measured after 14 days; type: organism-based; settings: in vivo, 2000 mg/kg, 336 h, time 14 day; summary of the method: as §2
[26] = target: Human immunodeficiency virus type 1 reverse transcriptase (Human immunodeficiency virus 1, UniProt Q72547); experiment: Inhibition of wild type HIV-1 Reverse transcriptase
[27] = Stability in human plasma assessed as parent compound remaining measured at 300 mins; type: ADME, cell-free; settings: read-out: Stability
[28] = Acute toxicity in ICR mouse assessed as animal death at 2 g/Kg, po measured for 2 weeks; type: organism-based; settings: in vivo, 2000 mg/kg, 336 h; summary of the method: as §4
[29] = test system: Human immunodeficiency virus 1; experiment: Potency index, ratio of Efavirenz EC50 to test compound EC50 for antiviral activity against HIV-1 harboring Y188L mutant infected in human MT4 cells […]; type: functional
[30] = Acute toxicity in ICR mouse assessed as change in CREA level at 2 g/Kg, po measured after 14 days; type: organism-based; settings: in vivo, 2000 mg/kg, 336 h, time 14 day; summary of the method: as §3
[31] = Acute toxicity in ICR mouse assessed as spleen lesion at 2 g/Kg, po measured after 14 days; type: organism-based; settings: in vivo, 2000 mg/kg, 336 h, time 14 day; summary of the method: as §2
[32] = Stability in human plasma assessed as half life; type: ADME, cell-free
[33] = test system: Human immunodeficiency virus 1; experiment: Antiviral activity against HIV-1 harboring E138K mutant infected in human MT4 cells […]; type: functional, organism-based; settings: Human immunodeficiency virus 1, MT4
[34] = Acute toxicity in ICR mouse assessed as adverse symptoms at 2 g/Kg, po measured for 2 weeks; type: organism-based; settings: in vivo, 2000 mg/kg, 336 h; summary of the method: as §4
[35] = Stability in human plasma assessed as parent compound remaining measured at 120 mins; type: ADME, cell-free; settings: read-out: Stability

COc1cc(-c2ccc(C#N)cc2)ccc1/C(=N\N)c1ccnc(Nc2ccc(C#N)cc2)n1
EC50 [1]: 7 nM
half-life [2]: 37.5 min
Activity [3]: Non-toxic
Activity [4]: Non-toxic
EC50 [5]: 22 nM
CC50 [6]: 54000 nM
microsomal CLint [7]: 37 µL/min/mg
remaining at 0.5 h [8]: 101%
Activity [9]: Non-toxic
remaining at 0 min [10]: 100%
remaining at 1 h [11]: 101%
Activity [12]: Non-toxic
EC50 [13]: 5 nM
EC50 [14]: 10 nM
selectivity ratio [15]: 11000
remaining at 0.25 h [16]: 104%
EC50 [17]: 148 nM
Activity [18]: Non-toxic
Activity [19]: Non-toxic
Activity [20]: Non-toxic
Ratio EC50 [21]: 8.6
Activity [22]: Non-toxic
Activity [23]: Non-toxic
Ratio EC50 [24]: 7.5
Activity [25]: Non-toxic
IC50 [26]: 81 nM
remaining at 5 h [27]: 94.7%
Activity [28]: Non-toxic
Ratio EC50 [29]: 2
Activity [30]: Non-toxic
Activity [31]: Non-toxic
half-life [32]: > 300 min
EC50 [33]: 21 nM
Activity [34]: Non-toxic
remaining at 2 h [35]: 98.2%
